# Measurements reported in ChEMBL document CHEMBL1158122, “Anti-inflammatory, anti-tumor-promoting, and cytotoxic activities of constituents of marigold (Calendula officinalis) flowers” (J Nat Prod, 2006).
# Legend:
# [1] = Cytotoxicity against human Raji cells assessed as cell viability at 10 molar ratio; type: cell-based; conditions: read-out: Activity
# Summary of the method: (§1)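 Raji cells were treated with 32 pmol TPA to induce EBV early antigen activation. The test agent was added at 10, 100, 500 or 1000 mol ratio relative to TPA, and Raji cell viability was measured alongside EA activation.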
# NCI-H226 = assay: Cytotoxicity against human NCI-H226 cells after 48 hrs by SRB assay; type: functional; conditions: NCI-H226, 48 h
# MOLT-4 = assay: Cytotoxicity against human MOLT-4 cells after 48 hrs by SRB assay; type: functional; conditions: MOLT-4, 48 h
# [2] = Cytotoxicity against human Raji cells assessed as cell viability at 500 molar ratio; type: cell-based; conditions: read-out: Activity; summary of the method: as §1
# SN12C = assay: Cytotoxicity against human SN12C cells after 48 hrs by SRB assay; type: functional
# [3] = Cytotoxicity against human Raji cells assessed as cell viability at 100 molar ratio; type: cell-based; conditions: read-out: Activity; summary of the method: as §1
# [4] = Cytotoxicity against human HCT 116 cells after 48 hrs by SRB assay; type: functional; conditions: HCT-116, 48 h
# UO-31 = assay: Cytotoxicity against human UO-31 cells after 48 hrs by SRB assay; type: functional; conditions: UO-31, 48 h
# Summary of the method: (§2)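 Tested in the NCI panel of 60 human tumour cell lines covering lung, colon, melanoma, renal, ovarian, breast and leukaemia. At least five concentrations were run in 10-fold dilutions starting from 10^-4 M. Exposure was continuous for 48 h. Growth or viability was estimated by sulforhodamine B protein staining, and GI50 values were reported.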
# BT-549 = assay: Cytotoxicity against human BT-549 cells after 48 hrs by SRB assay; type: functional; conditions: BT-549, 48 h
# [5] = Cytotoxicity against human Hs 578T cells after 48 hrs by SRB assay; type: functional
# NCI/ADR-RES = assay: Cytotoxicity against human NCI/ADR-RES cells after 48 hrs by SRB assay; type: functional
# RXF 393 = assay: Cytotoxicity against human […] cells after 48 hrs by SRB assay; type: functional; conditions: RXF 393, 48 h
# OVCAR-5 = assay: Cytotoxicity against human OVCAR5 cells after 48 hrs by SRB assay; type: functional; conditions: OVCAR-5, 48 h
# [6] = Cytotoxicity against human Raji cells assessed as cell viability at 1000 molar ratio; type: cell-based; conditions: read-out: Activity; summary of the method: as §1
# Raji [7] = assay: Inhibition of TPA-induced EBV-early antigen activation in human Raji cells at 1000 molar ratio relative to TPA; type: cell-based; set-up: scale not given: the % may be the effect or the level left; conditions: human gammaherpesvirus 4
# Mus musculus = assay: Antiinflammatory activity against TPA-induced ear edema in mouse; type: functional
# Summary of the method: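 Specific-pathogen-free female ICR mice were housed five per cage at 24 ± 2 °C. Inflammation was induced on the ear with TPA at 1 µg/ear, and the test agent was applied per ear. Ear edema inhibition was expressed as ID50 in mg per ear.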
# UACC-257 = assay: Cytotoxicity against human UACC-257 cells after 48 hrs by SRB assay; type: functional; conditions: UACC-257, 48 h; summary of the method: as §2
# A549 = assay: Cytotoxicity against human A549 cells after 48 hrs by SRB assay; type: functional; conditions: A549, 48 h
# IGROV-1 = assay: Cytotoxicity against human IGROV1 cells after 48 hrs by SRB assay; type: functional; conditions: IGROV-1, 48 h
# HOP-62 = assay: Cytotoxicity against human HOP-62 cells after 48 hrs by SRB assay; type: functional; conditions: HOP-62, 48 h
# NCI-H322M = assay: Cytotoxicity against human NCI-H322M cells after 48 hrs by SRB assay; type: functional
# HCT-15 = assay: Cytotoxicity against human HCT-15 cells after 48 hrs by SRB assay; type: functional; conditions: HCT-15, 48 h
# K562 = assay: Cytotoxicity against human K-562 cells after 48 hrs by SRB assay; type: functional; conditions: K562, 48 h
# T47D = assay: Cytotoxicity against human T47D cells after 48 hrs by SRB assay; type: functional; summary of the method: as §2
# SF-268 = assay: Cytotoxicity against human SF-268 cells after 48 hrs by SRB assay; type: functional; conditions: SF-268, 48 h
# Malme-3M = assay: Cytotoxicity against human MALME-3M cells after 48 hrs by SRB assay; type: functional
# MDA-MB-435 = assay: Cytotoxicity against human MDA-MB-435 cells after 48 hrs by SRB assay; type: functional; conditions: MDA-MB-435, 48 h
# NCI-H23 = assay: Cytotoxicity against human NCI-H23 cells after 48 hrs by SRB assay; type: functional; conditions: NCI-H23, 48 h
# MCF7 = assay: Cytotoxicity against human MCF7 cells after 48 hrs by SRB assay; type: functional; conditions: MCF7, 48 h
# EKVX = assay: Cytotoxicity against human EKVX cells after 48 hrs by SRB assay; type: functional
# SK-MEL-5 = assay: Cytotoxicity against human SK-MEL-5 cells after 48 hrs by SRB assay; type: functional; conditions: SK-MEL-5, 48 h
# OVCAR-8 = assay: Cytotoxicity against human OVCAR8 cells after 48 hrs by SRB assay; type: functional; conditions: OVCAR-8, 48 h
# PC-3 = assay: Cytotoxicity against human PC-3 cells after 48 hrs by SRB assay; type: functional; conditions: PC-3, 48 h
# SK-MEL-2 = assay: Cytotoxicity against human SK-MEL-2 cells after 48 hrs by SRB assay; type: functional; conditions: SK-MEL-2, 48 h
# [8] = Inhibition of TPA-induced EBV-early antigen activation in human Raji cells relative to TPA; type: cell-based, human gammaherpesvirus 4
# Raji [9] = assay: Inhibition of TPA-induced EBV-early antigen activation in human Raji cells at 100 molar ratio relative to TPA; type: cell-based; set-up: scale not given: the % may be the effect or the level left; conditions: human gammaherpesvirus 4
# Raji [10] = assay: Inhibition of TPA-induced EBV-early antigen activation in human Raji cells at 10 molar ratio relative to TPA; type: cell-based; set-up: scale not given: the % may be the effect or the level left; conditions: human gammaherpesvirus 4
# OVCAR-3 = assay: Cytotoxicity against human OVCAR-3 cells after 48 hrs by SRB assay; type: functional; conditions: OVCAR-3, 48 h
# HOP-92 = assay: Cytotoxicity against human HOP-92 cells after 48 hrs by SRB assay; type: functional; conditions: HOP-92, 48 h
# CAKI-1 = assay: Cytotoxicity against human Caki-1 cells after 48 hrs by SRB assay; type: functional; conditions: CAKI-1, 48 h
# RPMI-8226 = assay: Cytotoxicity against human RPMI8226 cells after 48 hrs by SRB assay; type: functional; conditions: RPMI-8226, 48 h
# U-251 = assay: Cytotoxicity against human U251 cells after 48 hrs by SRB assay; type: functional; conditions: U-251, 48 h; summary of the method: as §2
# Raji [11] = assay: Inhibition of TPA-induced EBV-early antigen activation in human Raji cells at 500 molar ratio relative to TPA; type: cell-based; set-up: scale not given: the % may be the effect or the level left; conditions: human gammaherpesvirus 4
# SNB-19 = assay: Cytotoxicity against human SNB-19 cells after 48 hrs by SRB assay; type: functional; conditions: SNB-19, 48 h
# SF-295 = assay: Cytotoxicity against human SF-295 cells after 48 hrs by SRB assay; type: functional; conditions: SF-295, 48 h
# TK-10 = assay: Cytotoxicity against human TK-10 cells after 48 hrs by SRB assay; type: functional; conditions: TK-10, 48 h; summary of the method: as §2
# UACC-62 = assay: Cytotoxicity against human UACC-62 cells after 48 hrs by SRB assay; type: functional; conditions: UACC-62, 48 h; summary of the method: as §2
# COLO 205 = assay: Cytotoxicity against human COLO205 cells after 48 hrs by SRB assay; type: functional; conditions: COLO 205, 48 h
# NCI-H522 = assay: Cytotoxicity against human NCI-H522 cells after 48 hrs by SRB assay; type: functional; conditions: NCI-H522, 48 h
# 786-0 = assay: Cytotoxicity against human 786-0 cells after 48 hrs by SRB assay; type: functional; conditions: 786-0, 48 h
# SW-620 = assay: Cytotoxicity against human SW620 cells after 48 hrs by SRB assay; type: functional; conditions: SW-620, 48 h
# HT-29 = assay: Cytotoxicity against human HT-29 cells after 48 hrs by SRB assay; type: functional; conditions: HT-29, 48 h
# KM12 = assay: Cytotoxicity against human KM12 cells after 48 hrs by SRB assay; type: functional; conditions: KM12, 48 h
# MDA-MB-231 = assay: Cytotoxicity against human MDA-MB-231 cells after 48 hrs by SRB assay; type: functional; conditions: MDA-MB-231, 48 h
# NCI-H460 = assay: Cytotoxicity against human NCI-H460 cells after 48 hrs by SRB assay; type: functional; conditions: NCI-H460, 48 h
# CCRF-CEM = assay: Cytotoxicity against human CCRF-CEM cells after 48 hrs by SRB assay; type: functional
smiles,measurement,setting,value
CC1(C)CC[C@]2(C(=O)O)CC[C@]3(C)C(=CC[C@@H]4[C@@]5(C)CC[C@H](O[C@@H]6O[C@H](C(=O)O)[C@@H](O)[C@H](O[C@@H]7O[C@H](CO)[C@H](O)[C@H](O)[C@H]7O)[C@H]6O[C@@H]6O[C@H](CO)[C@@H](O)[C@H](O)[C@H]6O)C(C)(C)[C@@H]5CC[C@]43C)[C@@H]2C1 [CALENDULAGYCOSIDE B],viability at 10 molar ratio,[1],> 80%
same,GI50,NCI-H226,> 100 µM
same,GI50,MOLT-4,86.3 µM
same,viability at 500 molar ratio,[2],> 80%
same,GI50,SN12C,84 µM
same,viability at 100 molar ratio,[3],> 80%
same,GI50,[4],> 100 µM
same,GI50,UO-31,63.5 µM
same,GI50,BT-549,> 100 µM
same,GI50,[5],97.4 µM
same,GI50,NCI/ADR-RES,> 100 µM
same,GI50,RXF 393,> 100 µM
same,GI50,OVCAR-5,> 100 µM
same,viability at 1000 molar ratio,[6],70%
same,Activity,Raji [7],5.1%
same,ID50,Mus musculus,0.05 mg
same,GI50,UACC-257,> 100 µM
same,GI50,A549,> 100 µM
same,GI50,IGROV-1,> 100 µM
same,GI50,HOP-62,> 100 µM
same,GI50,NCI-H322M,26 µM
same,GI50,HCT-15,94.6 µM
same,GI50,K562,81.1 µM
same,GI50,T47D,> 100 µM
same,GI50,SF-268,> 100 µM
same,GI50,Malme-3M,79.9 µM
same,GI50,MDA-MB-435,> 100 µM
same,GI50,NCI-H23,20.2 µM
same,GI50,MCF7,53.5 µM
same,GI50,EKVX,> 100 µM
same,GI50,SK-MEL-5,> 100 µM
same,GI50,OVCAR-8,> 100 µM
same,GI50,PC-3,20.6 µM
same,GI50,SK-MEL-2,> 100 µM
same,IC50,[8],470 molar ratio
same,Activity,Raji [9],69.2%
same,Activity,Raji [10],100%
same,GI50,OVCAR-3,> 100 µM
same,GI50,HOP-92,> 100 µM
same,GI50,CAKI-1,> 100 µM
same,GI50,RPMI-8226,50.9 µM
same,GI50,U-251,32.3 µM
same,Activity,Raji [11],40.3%
same,GI50,SNB-19,> 100 µM
same,GI50,SF-295,31 µM
same,GI50,TK-10,> 100 µM
same,GI50,UACC-62,23 µM
same,GI50,COLO 205,> 100 µM
same,GI50,NCI-H522,38.4 µM
same,GI50,786-0,> 100 µM
same,GI50,SW-620,> 100 µM
same,GI50,HT-29,40.9 µM
same,GI50,KM12,> 100 µM
same,GI50,MDA-MB-231,45 µM
same,GI50,NCI-H460,> 100 µM
same,GI50,CCRF-CEM,> 100 µM
